ChEMBL document CHEMBL1671698, “Is the recommended once-daily dose of lamivudine optimal in West African HIV-infected children?” (Antimicrob Agents Chemother, 2010)

How the values were obtained:
[1] = AUC (0 to tau) in HIV-1 infected children aged 6.9 years at 4 mg/kg, po every 12 hrs coadministered with nevirapine and stavudine by HPLC; type: ADME, organism-based; parameters: dose 4 mg/kg, route oral; conditions: human, plasma
[2] = AUC in HIV-1 infected children with body weight <17 kg at 8 mg/kg, po every 24 hrs coadministered with 240 mg/m2 of didanosine and efavirenz by HPLC; type: ADME, organism-based; parameters: dose 8 mg/kg, route oral; conditions: human, plasma
[3] = AUC (0 to tau) in HIV-1 infected children aged 2.1 to 12.8 years at 8 mg/kg, po every 24 hrs coadministered with 8 mg/kg abacavir by HPLC; conditions: human, plasma
[4] = Cmax in HIV-1 infected children aged 6.9 years at 4 mg/kg, po every 12 hrs coadministered with nevirapine and stavudine by HPLC; type: ADME, organism-based; parameters: dose 4 mg/kg, route oral; conditions: human, in vivo
[5] = AUC (0 to tau) in HIV-1 infected children aged 2.5 to 4.8 years at 4 mg/kg, po every 12 hrs by HPLC; type: ADME, organism-based; parameters: dose 4 mg/kg, route oral; conditions: human, plasma
[6] = AUC (0 to tau) in HIV-1 infected children aged 8.5 to 12.3 years at 4 mg/kg, po every 12 hrs by HPLC; type: ADME, organism-based; parameters: dose 4 mg/kg, route oral; conditions: human, plasma
[7] = Cmax in HIV-1 infected children aged 2.1 to 12.8 years at 8 mg/kg, po every 24 hrs coadministered with 8 mg/kg abacavir by HPLC; conditions: human, in vivo
[8] = AUC (0 to tau) in HIV-1 infected children aged 2.5 to 14 years at 8 mg/kg, po every 24 hrs coadministered with 240 mg/m2 of didanosine and efavirenz by HPLC; type: ADME, organism-based; parameters: dose 8 mg/kg, route oral; conditions: human, plasma
Procedure, shortened: (§1)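 Treatment-naive children took once-daily oral lamivudine at 8 mg/kg (tablets or solution) at 6 p.m. without food, with didanosine 240 mg/m2 and weight-banded efavirenz. Blood was drawn after 15 days (38 children) or 2–5 months (11 children), either predose plus 1 and 3 h, or predose through 24 h. Plasma was kept at −70°C and assayed by HPLC-UV (LLOQ 0.025 mg/liter). Data were fitted with a two-compartment population model in NONMEM using FOCE.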

[9] = Cmax in HIV-1 infected children aged 2.5 to 14 years at 8 mg/kg, po every 24 hrs coadministered with 240 mg/m2 of didanosine and efavirenz by HPLC; type: ADME, organism-based; parameters: dose 8 mg/kg, route oral; conditions: human, in vivo; procedure, shortened: as §1
[10] = AUC in HIV-1 infected children with body weight >17 kg at 8 mg/kg, po every 24 hrs coadministered with 240 mg/m2 of didanosine and efavirenz by HPLC; type: ADME, organism-based; parameters: dose 8 mg/kg, route oral; conditions: human, plasma
[11] = system: Homo sapiens; experiment: AUC in HIV-1 infected children with body weight <17 kg at 10 mg/kg, po every 24 hrs coadministered with 240 mg/m2 of didanosine and efavirenz by HPLC; type: ADME, organism-based, Plasma; parameters: dose 10 mg/kg, route oral; conditions: in vivo
[12] = Cmax in HIV-1 infected children aged 2.1 to 12.8 years at 4 mg/kg, po every 12 hrs coadministered with 8 mg/kg abacavir by HPLC; type: ADME, organism-based; parameters: dose 4 mg/kg, route oral; conditions: human, in vivo
[13] = Cmax in HIV-1 infected children aged 2.5 to 4.8 years at 4 mg/kg, po every 12 hrs by HPLC; type: ADME, organism-based; parameters: dose 4 mg/kg, route oral; conditions: human, in vivo
[14] = AUC (0 to tau) in HIV-1 infected children aged 2.1 to 12.8 years at 4 mg/kg, po every 12 hrs coadministered with 8 mg/kg abacavir by HPLC; type: ADME, organism-based; conditions: human, plasma
[15] = Cmax in HIV-1 infected children aged 8.5 to 12.3 years at 4 mg/kg, po every 12 hrs by HPLC; type: ADME, organism-based; parameters: dose 4 mg/kg, route oral; conditions: human, in vivo

SMILES: Nc1ccn([C@@H]2CS[C@H](CO)O2)c(=O)n1 [LAMIVUDINE]
- AUC tau at 12 h [1]: 5420 ng·h/mL
- AUC at 24 h [2]: 8100 ng·h/mL
- AUC tau at 24 h [3]: 9800 ng·h/mL
- Cmax [4]: 1330 ng/mL
- AUC tau at 12 h [5]: 3710 ng·h/mL
- AUC tau at 12 h [6]: 6540 ng·h/mL
- Cmax [7]: 2090 ng/mL
- AUC tau at 24 h [8]: 7800 ng·h/mL
- Cmax [9]: 1700 ng/mL
- AUC at 24 h [10]: 9100 ng·h/mL
- AUC [11]: 9800 ng·h/mL
- Cmax [12]: 1110 ng/mL
- Cmax [13]: 980 ng/mL
- AUC tau at 12 h [14]: 4440 ng·h/mL
- Cmax [15]: 1840 ng/mL
